Experimental data as given in ChEMBL document CHEMBL1122686, “Troponoids. 6. Troponylpiperazines: a new class of dopamine agonists” (1984).
Active and inactive are the calls of the source. The rule behind the calls is not given here.

Columns and labels:
Rattus norvegicus [1] = species: Rattus norvegicus; experiment: Duration of activity in rat; assay type: functional
Method in brief: (§1)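 Rats (~250 g at surgery, pentobarbital 40 mg/kg ip) received unilateral 6-OHDA (8 µg in 3 µL) to lesion the nigrostriatal pathway. At 3–4 weeks, rats turning 8–10 times/min after apomorphine 0.25 mg/kg sc were selected. They were housed singly, food-restricted to 350–400 g, dosed sc (free base) in groups of 4–8, and placed at once in automatic rotometers. Total contralateral turns (mean ± SEM) and duration of action (h) were recorded.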

Rattus norvegicus [2] = experiment: Inhibition of the 6-OHDA-induced Hypokinesia in rat, at 50 mg/Kg sc, expressed as cumulative ambulation score; assay type: functional
Method in brief: (§2)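 Male Sprague-Dawley rats (~280 g), anesthetized with pentobarbital, got 6-OHDA (26 µg/4 µL) bilaterally into the anterolateral hypothalamus. Four days later, only near-akinetic rats in a 36-square open field were used. Doses were free base, given sc in distilled water or Tween 80 suspension. Ambulation (all four limbs in one square) was scored in six 2-min periods at 15–120 min, then summed.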

Rattus norvegicus [3] = experiment: Rotational behavior induced by the compound in rat with a unilateral 6-OHDA-induced lesion of the Nigro-striatal dopamine, at 25 mg/Kg sc; duration of activity=5 hr; assay type: functional
Rattus norvegicus [4] = experiment: Rotational behavior induced by the compound in rat with a unilateral 6-OHDA-induced lesion of the Nigro-striatal dopamine, at 50 mg/Kg sc, duration of activity=6 hr; assay type: functional
Rattus norvegicus [5] = experiment: Rotational behavior induced by the compound in rat with a unilateral 6-OHDA-induced lesion of the Nigro-striatal dopamine, at 75 mg/Kg sc; duration of activity=9 hr; assay type: functional
Rattus norvegicus [6] = experiment: Percent decrease on dopamine agonist-induced rotation in unilaterally 6-OH-DA-lesioned rat at 0.25 mg/kg; assay type: functional
Method in brief: (§3)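 Rats were unilaterally 6-OHDA-lesioned and apomorphine-screened for rotation. Haloperidol (0.1, 0.25 or 0.5 mg/kg ip) or vehicle was given 1 h before the DA agonist (75 mg/kg sc). Total contralateral turns were counted automatically in rotometers (mean ± SEM). Percent decrease was taken relative to vehicle pretreatment, with significance by Student's t test.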

Rattus norvegicus [7] = experiment: Percent decrease on dopamine agonist-induced rotation in unilaterally 6-OH-DA-lesioned rat at 0.5 mg/kg; assay type: functional; method in brief: as §3
Rattus norvegicus [8] = experiment: Percent decrease on dopamine agonist-induced rotation in unilaterally 6-OH-DA-lesioned rat at 0.1 mg/kg; assay type: functional; method in brief: as §3
Rattus norvegicus [9] = experiment: Effect on dopamine agonist-induced rotation in unilaterally 6-OH-DA-lesioned rat at 0.1 mg/kg, ip; Compound 35 was injected subcutaneously at 75 mg/kg; assay type: functional; method in brief: as §3
Rattus norvegicus [10] = experiment: Effect on dopamine agonist-induced rotation in unilaterally 6-OH-DA-lesioned rat at 0.25 mg/kg, ip; Compound 35 was injected subcutaneously at 75 mg/kg; assay type: functional; method in brief: as §3
Rattus norvegicus [11] = experiment: Effect on dopamine agonist-induced rotation in unilaterally 6-OH-DA-lesioned rat at 0.5 mg/kg, ip; Compound 35 was injected subcutaneously at 75 mg/kg; assay type: functional; method in brief: as §3
Rattus norvegicus [12] = experiment: Drug pretreatment vs. vehicle pretreatment; statistical analysis by Student''s t test at 0.1 mg/kg; NS-Not Significant; assay type: functional, organism-based; parameters: dose 0.1 mg/kg; method in brief: as §3
Rattus norvegicus [13] = experiment: Inhibition of the 6-OHDA-induced Hypokinesia in rat, at 25 mg/Kg sc, expressed as cumulative ambulation score; assay type: functional; method in brief: as §2
Rattus norvegicus [14] = experiment: Rotational behavior induced by the compound in rats with a unilateral 6-OHDA-induced lesion of the Nigro-striatal dopamine, at 50 mg/Kg sc; duration of activity=6 hr; assay type: functional; method in brief: as §1
Rattus norvegicus [15] = experiment: Rotational behavior induced by the compound in rat with a unilateral 6-OHDA-induced lesion of the Nigro-striatal dopamine, at 25 mg/Kg sc; duration of activity=4 hr; assay type: functional; method in brief: as §1
Rattus norvegicus [16] = experiment: Rotational behavior induced by the compound in rat with a unilateral 6-OHDA-induced lesion of the Nigro-striatal dopamine, at 75 mg/Kg sc; assay type: functional; method in brief: as §1
Rattus norvegicus [17] = experiment: Inhibition of the 6-OHDA-induced Hypokinesia in rat, at 50 mg/Kg sc, expressed as cumulative ambulation score; inactive; assay type: functional, organism-based; method in brief: as §2
Rattus norvegicus [18] = species: Rattus norvegicus; experiment: Duration of activity was determined; assay type: functional; method in brief: as §1
Rattus norvegicus [19] = experiment: Inhibition of the 6-OHDA-induced Hypokinesia in rat, at 10 mg/Kg sc, expressed as cumulative ambulation score; assay type: functional; method in brief: as §2
Rattus norvegicus [20] = experiment: Rotational behavior induced by the compound in rats with a unilateral 6-OHDA-induced lesion of the Nigro-striatal dopamine, at 8 mg/Kg sc; assay type: functional; method in brief: as §1
Rattus norvegicus [21] = experiment: Rotational behavior induced by the compound in rat with a unilateral 6-OHDA-induced lesion of the Nigro-striatal dopamine, at 50 mg/Kg sc; duration of activity=6 hr; assay type: functional; method in brief: as §1
Rattus norvegicus [22] = experiment: Inhibition of the 6-OHDA-induced Hypokinesia in rat, at 25 mg/Kg sc, expressed as cumulative ambulation score; inactive; assay type: functional, organism-based; method in brief: as §2

CN1CCN(c2cccccc2=O)CC1.O=C(O)/C=C\C(=O)O
Duration of action (Rattus norvegicus [1]): 9 h | Score (Rattus norvegicus [2]): 278 | Score (Rattus norvegicus [3]): 551 | Score (Rattus norvegicus [4]): 1814 | Score (Rattus norvegicus [5]): 2842

N#CCN1CCN(c2cccccc2=O)CC1
Score (Rattus norvegicus [2]): 126

CC(C)N1CCN(c2cccccc2=O)CC1
Score (Rattus norvegicus [2]): 431

O=C(CCCN1CCC(O)(c2ccc(Cl)cc2)CC1)c1ccc(F)cc1 [HALOPERIDOL]
Decrease (Rattus norvegicus [6]): -56% | Decrease (Rattus norvegicus [7]): -77% | Decrease (Rattus norvegicus [8]): -33% | Total no. of turns (Rattus norvegicus [9]): 1626 | Total no. of turns (Rattus norvegicus [10]): 1055 | Total no. of turns (Rattus norvegicus [11]): 567 | P (Rattus norvegicus [12]): inactive

CC(=O)OCCN1CCN(c2cccccc2=O)CC1
Duration of action (Rattus norvegicus [1]): 10 h | Score (Rattus norvegicus [13]): 106 | Score (Rattus norvegicus [2]): 232 | Score (Rattus norvegicus [14]): 1485 | Score (Rattus norvegicus [15]): 743 | Score (Rattus norvegicus [16]): 3640

CN1CCC(c2cccccc2=O)CC1
Score (Rattus norvegicus [17]): inactive

CCCCN1CCN(c2cccccc2=O)CC1
Score (Rattus norvegicus [17]): inactive

CC(O)CN1CCN(c2cccccc2=O)CC1 (stereo not given)
Score (Rattus norvegicus [13]): 190 | Score (Rattus norvegicus [2]): 400

CC(C)C[C@H]1C(=O)N2CCC[C@H]2[C@]2(O)O[C@](NC(=O)[C@@H]3C=C4c5cccc6[nH]c(Br)c(c56)C[C@H]4N(C)C3)(C(C)C)C(=O)N12 [BROMOCRIPTINE]
Duration of action (Rattus norvegicus [18]): 18 h | Score (Rattus norvegicus [19]): 112 | Score (Rattus norvegicus [20]): 4868

CCOC(=O)CN1CCN(c2cccccc2=O)CC1
Score (Rattus norvegicus [17]): inactive

O=c1cccccc1N1CCN(CCCO)CC1
Score (Rattus norvegicus [2]): 71

CC1CCN(c2cccccc2=O)CC1
Score (Rattus norvegicus [17]): inactive

O=c1cccccc1N1CCN(CCO)CC1
Duration of action (Rattus norvegicus [1]): 12 h | Score (Rattus norvegicus [13]): 88 | Score (Rattus norvegicus [2]): 187 | Score (Rattus norvegicus [15]): 369 | Score (Rattus norvegicus [16]): 4582 | Score (Rattus norvegicus [21]): 1378

O=C1CCCCCC1N1CCN(CCO)CC1 (stereo not given)
Score (Rattus norvegicus [17]): inactive

CC(C)(C)N1CCN(c2cccccc2=O)CC1
Score (Rattus norvegicus [17]): inactive

CC(O)C(C)N1CCN(c2cccccc2=O)CC1 (stereo not given)
Score (Rattus norvegicus [22]): inactive

O=c1ccc(Cl)ccc1N1CCN(CCO)CC1
Score (Rattus norvegicus [17]): inactive

Br.O=c1c(Br)ccccc1N1CCN(CCO)CC1
Score (Rattus norvegicus [2]): 136

CC(C)(C)C(=O)OCCN1CCN(c2cccccc2=O)CC1.O=C(O)/C=C\C(=O)O
Score (Rattus norvegicus [2]): 137

CC(=O)NCCN1CCN(c2cccccc2=O)CC1
Score (Rattus norvegicus [17]): inactive

OCCN1CCN(c2ccccc2)CC1
Score (Rattus norvegicus [17]): inactive

CC(C)CN1CCN(c2cccccc2=O)CC1.O=C(O)/C=C\C(=O)O
Score (Rattus norvegicus [13]): 372

O=c1cccccc1N1CCN(CC(O)CO)CC1 (stereo not given)
Score (Rattus norvegicus [2]): 58

CC(CO)N1CCN(c2cccccc2=O)CC1 (stereo not given)
Score (Rattus norvegicus [22]): inactive

NC(=O)CN1CCN(c2cccccc2=O)CC1
Score (Rattus norvegicus [17]): inactive

CN1CCCN(c2cccccc2=O)CC1
Score (Rattus norvegicus [17]): inactive

CCN1CCN(c2cccccc2=O)CC1
Score (Rattus norvegicus [2]): 70

CN1CCN(c2ccccc2)CC1
Score (Rattus norvegicus [17]): inactive

CCCN1CCN(c2cccccc2=O)CC1
Score (Rattus norvegicus [2]): 159

CCOCCN1CCN(c2cccccc2=O)CC1.O=C(O)/C=C\C(=O)O
Score (Rattus norvegicus [2]): 67

O=c1cccccc1N1CCNCC1
Score (Rattus norvegicus [2]): 55

O=c1cccccc1N1CCN(CCOc2ccccc2)CC1
Score (Rattus norvegicus [17]): inactive
